Bioassay records as filed in PubChem BioAssay.
TbHK1 inh: Trypanosoma brucei hexokinase 1 inhibitors, primary screen, biochemical, G6PDH-coupled NADH absorbance, MLSCN library | AID 1430, 2008 | inhibition, % at 10 µM | recombinant TbHK1, G6PDH-coupled NADH A340 | 0.11% of 220,000 active;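 active = inhibition of 50% or more in the single-dose primary screen; inactive = inhibition below 50%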
Lipid droplet: inhibitors of hepatocyte lipid droplet formation, primary screen, imaging, high-throughput imaging, BODIPY stain. inhibition, % at 6.5 µM. AML12 mouse hepatocytes, oleate lipid droplets. 0.4% of 240,000 active. AID 1656, 2009;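 active = lipid droplet intensity inhibited by at least 50%, with more than 500 cells counted; inconclusive = wells with under 300 cells, treated as cytotoxic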
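Assay system: AML12 hepatocytes (mouse); Probe or stimulus: oleic acid at 100 µM to induce lipid droplet formation; Dosing: compound at 6.5 µM only; Schedule: compound with oleate, overnight; Detection: fluorescence imaging, 20x objective, two fields per well; Measure: % inhibition of lipid droplet signal.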
TNF necrop inh: inhibitors of TNF-alpha triggered necroptosis, primary screen, cell-based, Jurkat FADD-/-, single concentration | Jurkat FADD-/- TNF necroptosis rescue, ATP luminescence, 24 h; 0 = TNF only, 100 = no-TNF cells | activation (protection from cell death), % at 10 µM | 0.068% of 220,000 active | AID 463075, 2010;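 active = activation, meaning protection from cell death, of at least 50% relative to plate controls; inactive = activation below 50%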;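 note: necroptosis triggered by 40 ng/mL TNF-alpha added together with compound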
M18AAP inhibitor: PfM18AAP inhibitors, malaria aminopeptidase, primary screen, biochemical, QFRET, recombinant enzyme; H-Glu-NHMec fluorogenic cleavage; inhibition, % at 7.35 µM; 1.2% of 290,000 active;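 active = inhibition above the campaign mean inhibition over all tested compounds plus 3 SD, cut at about 28% in these data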;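 note: 0% = plate median of test compound wells and 100% = 2 mM ZnCl2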
L929 necroptosis: inhibitors of zVAD-triggered necroptosis, primary screen, L929 cells; L929 zVAD necroptosis rescue, ATP luminescence, 24 h; with zVAD 60 µM; viability rescue, % at 10 µM; 0.38% of 220,000 active; AID 1377, 2008;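 active = activation, scaled between plate controls, above about 75%, limit read from the data; inactive = activation under that limit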;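 note: 0% = zVAD with DMSO and 100% = DMSO alone without zVAD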
RBBP9 inhibitor: human RBBP9 inhibitors, primary screen, biochemical, fluorescence polarization, FP-Rh probe, HTS. AID 1515, 2009. Serine hydrolase RBBP9 (Homo sapiens), O75884. 0.2% of 220,000 active. inhibition, % at 7.94 µM. recombinant RBBP9;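 active = inhibition above the campaign mean of all tested compounds plus 3 SD, cut at about 14% in these data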;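 note: plate controls were DMSO wells with RBBP9 for no effect and wells lacking RBBP9 protein for full effect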
Target sequence (O75884 whole entry, looked up): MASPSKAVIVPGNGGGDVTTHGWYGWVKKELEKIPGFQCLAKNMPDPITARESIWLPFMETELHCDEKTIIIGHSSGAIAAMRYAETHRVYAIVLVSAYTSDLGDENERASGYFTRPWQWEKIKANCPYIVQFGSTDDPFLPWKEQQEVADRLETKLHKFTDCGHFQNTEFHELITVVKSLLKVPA
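Test system: recombinant human RBBP9; Timing: 30 min then 45 min, 25 °C; Detection: fluorescence polarization; Control set: RBBP9 with DMSO as uninhibited control, no-protein wells as full inhibition; Compound dosing: one concentration, 7.94 µM nominal, 0.794% DMSO; Probe or stimulus: FP-Rh activity-based probe, 375 nM before mixing.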
G6PDH ctr: Leuconostoc G6PDH inhibition, confirmation, counter-screen for TbHK1 inhibitor project, biochemical, DPI cherry-picked compounds, single concentration; shares compounds with TbHK1 inh; purified G6PDH, NADH absorbance, 1 h; inhibition, % at 10 µM; 7% of 210 active; AID 2516, 2010;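 active = at least 50% inhibition in the glucose-6-phosphate dehydrogenase coupled counterscreen; inconclusive = no clear call, values can overlap the other calls; inactive = inhibition below 50%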
TbHK1 confirm: TbHK1 inhibitor retest, confirmation, biochemical, DPI cherry-picked primary actives | 10% of 210 active | shares compounds with TbHK1 inh | recombinant TbHK1, G6PDH-coupled NADH A340 absorbance | inhibition, % at 10 µM;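 active = inhibition of at least 50% in both of the two screening runs; inconclusive = at least 50% in one run, below 50% in the other; inactive = inhibition below 50% in both runs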;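 note: 0% and 100% set by the maximum and minimum signal control wells on each plate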
* hit, by the source's call; u = inconclusive; x = no result given. Sampled rows, rich in hits. Any-hit rate of the full collection: about 2%.

SMILES | TbHK1 inh | Lipid droplet | TNF necrop inh | M18AAP inhibitor | L929 necroptosis | RBBP9 inhibitor | G6PDH ctr | TbHK1 confirm
Cc1cc(/C=N/n2cnnc2)c(C)n1-c1ccc(Cl)cc1 | -9.1 | -13.9 | 0.5 | 7.0 | 0.2 | -5.8 | x | x
O=C1CSC(c2ccccn2)N1c1ccccc1 (stereo unspecified) | 60.9* | x | 0.2 | 0.3 | 0.0 | 0.1 | -0.2 | 1.5
CCCCCC(C(=O)O)C(C)CC(=O)NC1CCCCC1 (stereo unspecified) | 63.1* | x | -0.8 | 2.5 | -0.1 | 0.2 | -19.9 | -6.7
CCNC(=O)NC(=O)COC(=O)C1CSC2(C)CCC(=O)N12 (stereo unspecified) | 4.1 | 23.4 | -0.4 | 2.9 | -0.5 | -0.2 | x | x
c1ccc(CNc2ccc(CNc3ncn[nH]3)cc2)cc1 | -4.9 | -5.9 | 13.1 | 24.4 | 0.4 | -2.0 | x | x
C/C(=N\NC(=S)Nc1cc(S(=O)(=O)N2CCOCC2)ccc1Cl)c1ccc(N2CCOCC2)cc1 | -31.3 | -4.7 | 1.8 | 9.8 | 0.6 | -3.9 | x | x
Cc1ccccc1CC(=O)N1CCCC(CNC(=O)c2ccc(F)cc2)C1 (stereo unspecified) | x | -6.2 | x | -4.8 | x | x | x | x
CCCCOC(=O)Cn1cnc2ccc(Br)cc2c1=O | 59.1* | x | 13.0 | -3.5 | 0.1 | -5.3 | -8.8 | 3.0
CC(=O)Nc1ccc(NC(=O)C2CC(=O)N(c3cccc(C)c3C)C2)cc1 (stereo unspecified) | 51.2* | x | 0.6 | -0.3 | 0.2 | -3.1 | -7.1 | -0.7
CC(C)c1ccc(/C=C/C(=O)n2nnc3ccccc32)cc1 | 2.8 | 5.1 | -20.2 | 0.4 | -0.1 | -5.8 | x | x
Cn1cc(S(=O)(=O)N2CCCC2)cc1C(=O)NCCc1ccccc1 | x | -1.2 | x | 4.7 | x | x | x | x
Cc1ccc(CNC(=O)C2CNc3cc(C)ccc3O2)cc1 (stereo unspecified) | 57.6* | x | 0.6 | -6.0 | -0.4 | -8.3 | -6.6 | 16.3
COc1cccc(OC)c1OCCNC(C)(C)C | 2.3 | x | 1.0 | 3.9 | 0.1 | -5.8 | x | x
COc1ccc(NC(=O)C2CC(=O)N(c3cccc(C)c3C)C2)cc1 (stereo unspecified) | 55.9* | x | 0.3 | -3.2 | 3.1 | -5.6 | -5.7 | -0.8
CCOC(=O)Cc1csc(NC(=O)c2cccc(OC)c2)n1 | 0.3 | -2.4 | -0.8 | 1.8 | 0.2 | 3.9 | x | x
CCOC(=O)c1c(C)n(C)c2cc([N+](=O)[O-])c(O)c([N+](=O)[O-])c12 | -18.7 | -1.5 | 1.0 | 10.4 | 0.7 | -4.4 | x | x
CC(C)N(C(=O)c1ccc(C(=O)Nc2ccc([N+](=O)[O-])cc2)cc1)C(C)C | 56.1* | -2.6 | -0.1 | 6.4 | -0.1 | 3.5 | 4.2 | -2.2
Cc1c(N/N=C(\C#N)C(=O)c2ccccc2)c(=O)n(-c2ccccc2)n1C | 47.3 | -1.1 | -6.8 | 1.0 | 5.3 | 1.6 | x | x
CCCCC(=O)NC(=S)NNS(=O)(=O)c1ccccc1 | 56.0* | 0.5 | 0.8 | 9.8 | 0.7 | -5.7 | -17.5 | 2.0
COc1ccc(-c2nc(CS(=O)CC(=O)NCc3ccc(C)cc3)c(C)o2)cc1OC (stereo unspecified) | x | -1.3 | x | -8.6 | x | x | x | x
Cc1ccc(NC(=O)CN2CCN(C)CC2)cc1Br | x | x | x | 5.2 | x | x | x | x
CN(CCO)C(=O)CCC(=O)Nc1ccc(S(N)(=O)=O)cc1 | 59.6* | x | 0.9 | 0.0 | 0.1 | -7.0 | -0.8 | 5.8
COc1ccc(CC(=O)OC(C)CN2CCCC2)cc1 (stereo unspecified) | 55.5* | 0.3 | 0.7 | -9.7 | 3.5 | 0.8 | 0.3 | -3.2
O=C(c1cccs1)N1CCN(Cc2cccc([N+](=O)[O-])c2)CC1 | -3.6 | 2.0 | 3.9 | -8.4 | 0.5 | -9.4 | x | x
COc1ccc(Cl)cc1C(=O)OCC(=O)NCCNC(=O)COC(=O)c1cc(Cl)ccc1OC | x | 0.4 | x | -19.8 | x | x | x | x
SMILES | TbHK1 inh | Lipid droplet | TNF necrop inh | M18AAP inhibitor | L929 necroptosis | RBBP9 inhibitor | G6PDH ctr | TbHK1 confirm
Cc1n[nH]c(C)c1S(=O)(=O)N1CCCC(C(=O)NC2CCCCC2)C1 (stereo unspecified) | -1.0 | -0.5 | 0.3 | 5.7 | 1.7 | -1.6 | x | x
S=C(Nc1cccc(Cl)c1)N(CCCN1CCCC1)Cc1cccn1Cc1ccc(Cl)cc1 | 50.8* | -20.2 | 1.0 | 0.9 | -1.7 | -1.7 | 41.2 | 13.4
CCC(=O)N1CCc2cc(S(=O)(=O)CCC(=O)NCCC3=CCCCC3)ccc21 | 67.9* | x | -0.9 | 1.4 | 1.2 | -9.0 | -9.7 | 3.4
CSc1nc2n(n1)C(c1cc(Br)ccc1F)C(C(=O)N(C)C)=C(C)N2 (stereo unspecified) | 63.1* | x | 1.1 | -0.3 | 0.0 | 2.9 | -6.5 | -6.7
CSc1nnc(-c2ccccc2)o1 | 54.9* | x | 0.0 | -0.7 | 0.0 | 3.6 | -3.6 | 2.2
COc1ccc(-c2cc(C(=O)OCc3ccccn3)c3ccccc3n2)cc1 | x | 5.0 | x | -1.3 | x | x | x | x
Cc1ccccc1C(=O)/C(C#N)=N/Nc1c(C)n(C)n(-c2ccccc2)c1=O | 53.4* | -1.1 | -6.2 | 10.7 | 9.7 | 3.6 | -81.1 | -61.9
Cc1cccc(N2CC(C(=O)Nc3ccc4c(c3)OCCO4)CC2=O)c1C (stereo unspecified) | x | -11.6 | x | -6.5 | x | x | x | x
CCCOC(=O)C(C)n1cnc2scc(-c3ccc(C)cc3)c2c1=O (stereo unspecified) | x | 7.2 | x | -0.1 | x | x | x | x
O=C(Nc1c[nH]c(=O)[nH]c1=O)c1ccc2c(c1)C(=O)N(c1cccc([N+](=O)[O-])c1)C2=O | 56.0* | -0.5 | 0.7 | 1.8 | 0.3 | 2.8 | 83.6* | 69.5*
CN(C)S(=O)(=O)c1cccc(NC(=S)NN=C(Cc2ccccc2)Cc2ccccc2)c1 | 51.4* | 17.5 | 5.5 | 21.1 | -0.2 | -6.9 | 12.5 | -4.1
COc1cc(-c2nc3cnccn3c2Nc2ccc3c(c2)OCCO3)ccc1O | -12.6 | -24.0 | -5.6 | 27.8 | 3.6 | 1.7 | x | x
CCc1ccccc1NC(=O)Nc1cnccn1 | x | 0.1 | x | -9.1 | x | x | x | x
COc1ccccc1CNC(=O)C1CCC(CNS(=O)(=O)c2ccc(C)cc2)CC1 (stereo unspecified) | x | -16.7 | x | -10.6 | x | x | x | x
